One experiment deals with adult A. ceylanicum. The experiment can be described thus: Adult hookworm in vitro assay. The class given is cell-based, Ancylostoma ceylanicum. Conditions: for killing of adult A. ceylanicum: 50 μM, 72 h. In outline:
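Adult worms taken from small intestines of hamsters orally infected with 150 A. ceylanicum L3s three weeks earlier. Three worms per well, 2 wells per compound, in HBSS with 10% foetal calf serum, amphotericin B (25 μg/ml), penicillin (100 U/ml) and streptomycin (100 μg/ml). Test compound at 50 μM; levamisole (50 μM) as positive control. Held 72 h at 37 °C, 5% CO2, then condition assessed microscopically.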

For the next experiment, the system named is T. muris L1s. The experiment can be described thus: Whipworm L1 in vitro assay. The class given is cell-based, Trichuris muris. In a few lines:
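Forty T. muris L1s per well in 100 μl RPMI-1640 with amphotericin B (12.5 μg/ml), penicillin (500 U/ml) and streptomycin (500 μg/ml). Test compound at 100 μM in duplicate; levamisole (100 μM) as positive control. Held 24 h at 37 °C, 5% CO2. Total L1s counted, then larvae stimulated with 100 μl hot water and motile L1s counted.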

In experiment [1] the test system is Haemonchus contortus exsheathed third-stage larvae (xL3s). The experiment can be described thus: Whole-organism xL3 motility assay. The class given is cell-based. As to conditions: for IC50: Haemonchus contortus.
Experiment [2] concerns Haemonchus contortus fourth-stage larvae (L4s). The experiment can be described thus: L4 motility assay. The class given is cell-based.
Experiment [3] deals with mammary epithelial cell line (MCF10A). Briefly: cells. As to conditions: for IC50 / inhibition at 100 µM: Homo sapiens, MCF-10A; for IC50: 48 h, read-out: MCF10A cells IC50; for inhibition at 100 µM: read-out: MCF10A cells % inhibition at 100 μM; for Selectivity index (SI) H. contortus L4 (72 h) / Selectivity index (SI) H. contortus L4 development (7 days) / Selectivity index (SI) H. contortus xL3 (72 h): highest value of IC50 range; for selectivity index (SI) for parasitic larvae of H. contortus, range: range over xL3, L4 motility and L4 development. The class given is cell-based.

The test system of experiment [4] is adult female and male Brugia malayi. As to conditions: ref Storey et al., 2014, cited from earlier work.
Experiment [5] deals with microfilariae of Brugia malayi. Conditions: read-out: motility IC50, B. malayi microfilariae; ref Storey et al., 2014; cited from earlier work.
Experiment [6] has as its system microfilariae of Dirofilaria immitis. As to conditions: read-out: motility IC50, D. immitis microfilariae; cited from earlier work.
The subject of experiment [7] is adult female and male Brugia malayi. The experiment can be described thus: Adult motility assay. The class given is cell-based. Conditions: for IC50: Brugia malayi.
For experiment [8], the system named is microfilariae of Brugia malayi. The experiment can be described thus: Microfilariae motility assay. The class given is cell-based. Conditions: 72 h, read-out: motility IC50, B. malayi microfilariae. In outline: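 Individual gravid B. malayi females in RPMI-1640 with gentamycin (10 μg/ml) and amphotericin B (2.5 μg/ml). Two-fold test-compound dilutions from 100 to 0.97 μM in duplicate; RPMI* with 1% DMSO as negative control. Incubated at 37 °C, 5% CO2. At 72 h, about 100 released microfilariae moved to 96-well plates and filmed for 30 s on the Worminator. Run three times; IC50 from a four-parameter variable-slope fit.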

Experiment [9] has as its system microfilariae of Dirofilaria immitis. Briefly: microbe, parasite or virus in culture. The class given is cell-based. As to conditions: for IC50: Dirofilaria immitis, read-out: motility IC50, D. immitis microfilariae.
Setting [10] is: 24 h, read-out: xL3 motility IC50.
The mark [11] stands for this setting: 48 h, read-out: xL3 motility IC50.
Where [12] appears, read: 72 h, read-out: xL3 motility IC50.
[13] abbreviates: 24 h, read-out: L4 motility IC50.
Setting [14] is: 48 h, read-out: L4 motility IC50.
Setting [15] is: 72 h, read-out: L4 motility IC50.
[16] abbreviates: IC50 MCF10A / IC50 nematode, estimated IC50 range.

Where “and” joins values, the source holds several entries; their conditions need not be identical. Equal entries are not always repeated. Where two headings read alike, the source gives them in different places. Marks after values point to notes of the source that are not given here.

A word on the IC50: it is the concentration that gives 50% inhibition. What is called inhibition is the percentage by which the read-out fell short of the control.

For the compound `c1ccc([C@H]2CN3CCSC3=N2)cc1` [levamisole, reference compound], in the experiment on adult A. ceylanicum, the “killing of adult A. ceylanicum” value is “killed”. In addition, in the experiment on T. muris L1s (100 μM, 24 h), the “killing of T. muris L1s” value is on record as “killed”.
Consider `CO/N=C1\C[C@]2(C[C@@H]3C[C@@H](C/C=C(\C)C[C@@H](C)/C=C/C=C4\CO[C@@H]5[C@H](O)C(C)=C[C@@H](C(=O)O3)[C@]45O)O2)O[C@H](/C(C)=C/C(C)C)[C@H]1C` [Moxidectin, moxidectin], for which the IC50 in experiment [1] (setting [10]) amounted to 190 ± 30 nM; in experiment [1] (setting [11]), 970 ± 840 nM; in experiment [1] (setting [12]), 80 ± 40 nM; in [2] (setting [13]), 70 ± 40 nM; in experiment [2] (setting [14]) it was 50 ± 20 nM; in experiment [2] (setting [15]) it was 20 ± 10 nM. For the same compound, the IC50 in experiment [3] is < 6000 nM; in experiment [5] it was ~6000 nM; in experiment [6], 9300 nM. Further, the inhibition at 100 µM in experiment [3] is 0.05 ± 0.01%. The “Selectivity index (SI) H. contortus L4 (72 h)” value in experiment [3] (IC50 MCF10A / IC50 nematode) came to 300. In experiment [3] (IC50 MCF10A / IC50 nematode), the “Selectivity index (SI) H. contortus L4 development (7 days)” value (shortened to “Selectivity index … (7 days)”) stood at 1.7. Further, the “Selectivity index (SI) H. contortus xL3 (72 h)” value in experiment [3] (IC50 MCF10A / IC50 nematode) is listed as 75. Moreover, the “selectivity index (SI) for parasitic larvae of H. contortus, range” value (“selectivity index (SI) … range” below) in [3] was in the range of 2 to 300. Also, the entries for the “comparison value for motility of adult B. malayi” value in experiment [4] (24 h) and in experiment [4] (48 h) were 1.3 µM and 2.9 µM, respectively.
For the compound `O=C(Nc1ccc(Cl)cc1)N1CCCC1c1nc(-c2ccccc2)no1` (stereo not shown) [SN00797439, N-(4-chlorophenyl)-2-(3-phenyl-1,2,4-oxadiazol-5-yl)-1-pyrrolidinecarboxamide], the xL3 phenotype result in [1] (20 μM) was ““coiled” xL3 phenotype”. For the same compound, in [1] (20 μM, 72 h, primary and confirmatory screens), the “reduction of xL3 motility” value is given as ≥ 70%. The IC50 in [1] (setting [10]) is 3460 ± 820 nM; in [1] (setting [11]), 10100 ± 2060 nM; in [1] (setting [12]), 5930 ± 1380 nM; in experiment [1] (read-out: xL3 IC50 (abstract summary)), 3460 to 5930 nM; in [2] (setting [13]) it was 6250 to 12500 nM; in [2] (setting [14]), 780 to 1500 nM. Further, the half-inhibitory concentration (IC50) in experiment [2] (setting [15]) is 310 to 780 nM; in experiment [2] (read-out: L4 motility IC50 (abstract summary)) it was 310 to 12500 nM; in experiment [7] (24 h, read-out: motility IC50, B. malayi adult female), 25000 to 50000 nM; in [7] (24 h, read-out: motility IC50, B. malayi adult male), 25000 to 50000 nM; in [8], ~3000 nM; in experiment [9] (24 h), ~50000 nM. Moreover, the 50% inhibitory concentration (IC50) is ~50000 nM in [9] (48 h); 3000 to 50000 nM in the experiment on T. muris L1s (Trichuris muris, read-out: IC50 on first-stage larvae of T. muris (abstract)); 50000 to 100000 nM in experiment [3]. Besides, the “concentration at which movement of female and male adults ceased” value in [7] (24 h) came out at 100 µM; in experiment [7] (48 h), 50 µM. In addition, the “concentration giving complete inhibition of microfilariae motility” value in [9] amounted to 100 µM. The “kill of adults of A. ceylanicum (abstract)” value with adult A. ceylanicum is listed as > 90%. Moreover, the “killing of adult A. ceylanicum” value with adult A. ceylanicum is reported as “killed”. In the experiment on T. muris L1s (100 μM, 24 h), the “T. muris L1s dead” value was > 90% and 90.1%. In addition, the “Selectivity index (SI) D. immitis mff (48 h)” value in [3] is 2 ^b. Moreover, the inhibition at 100 µM in experiment [3] worked out at 6.2 ± 0.66%. In [3] (setting [16]), the “Selectivity index (SI) B. malayi adult females” value is recorded as 2 ^b. Also, the “Selectivity index (SI) B. malayi adult males” value in [3] (setting [16]) is recorded as 2 ^b. Moreover, the “Selectivity index (SI) H. contortus L4 (72 h)” value in experiment [3] (IC50 MCF10A / IC50 nematode) is recorded as 128.2 ^b. In addition, the “Selectivity index … (7 days)” value in [3] (IC50 MCF10A / IC50 nematode) is 9.1. In addition, the “Selectivity index (SI) H. contortus xL3 (72 h)” value in experiment [3] (IC50 MCF10A / IC50 nematode) came to 16.9. Further, the “selectivity index (SI) … range” value in experiment [3] was 9–128.
For the compound `C[C@](C#N)(COc1cc(C#N)ccc1C(F)(F)F)NC(=O)c1ccc(SC(F)(F)F)cc1` [Monepantel, monepantel], the half-maximal inhibitory concentration (IC50) in experiment [1] (setting [10]) was found to be 480 ± 230 nM; in experiment [1] (setting [11]) it was 260 ± 150 nM; in experiment [1] (setting [12]), 160 ± 80 nM; in [2] (setting [13]), 760 ± 290 nM; in experiment [2] (setting [14]) it was 340 ± 180 nM; in experiment [2] (setting [15]), 370 ± 320 nM. The IC50 in [3] turned out to be 24900 ± 11800 nM. Also, the inhibition at 100 µM in [3] was 0.1 ± 0.05%. Besides, in experiment [3] (IC50 MCF10A / IC50 nematode), the “Selectivity index (SI) H. contortus L4 (72 h)” value is 67.4. Besides, the “Selectivity index … (7 days)” value in experiment [3] (IC50 MCF10A / IC50 nematode) is 332.4. The “selectivity index (SI) … range” value in experiment [3] is 67–332.
Turning to ivermectin, the IC50 in experiment [6] is 43000 nM.

The record behind these values is article PMC5517787 (International Journal for Parasitology: Drugs and Drug …, 2017).
